This note sets out measurements from ChEMBL document CHEMBL1155120, “Synthesis of 4-oxo-4,7-dihydrofuro[2,3-b]pyridine-5-carboxamides with broad-spectrum human herpesvirus polymerase inhibition” (Bioorg Med Chem Lett, 2008).

In brackets after ≈: the same amount, converted by molar mass.

Data set [1] is described as follows: Inhibition of HCMV DNA polymerase by scintillation proximity assay. Set-up: species or system Human betaherpesvirus 5. The method, boiled down:
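Scintillation proximity assay with purified HCMV DNA polymerase, measuring incorporation of ³H-labelled nucleotide into template-primer. IC50 values are means of at least two experiments, with standard deviation where given.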

A short description of data set [2]: Inhibition of human polymerase delta by scintillation proximity assay. (Scintillation proximity formats need no separation of bound from free tracer.)
Another data set deals with Human alphaherpesvirus 3. Kind of data set: Antiviral activity against VZV Webster by plaque reduction assay. It counts as functional, organism-based. Particulars: Human alphaherpesvirus 3, Webster.
Data set [3] in a line: Inhibition of human polymerase alpha by scintillation proximity assay.
The subject of a further data set is Human betaherpesvirus 5. The experiment in a line: Antiviral activity against HCMV Davis by plaque reduction assay. The class given is functional, organism-based. Particulars: Human betaherpesvirus 5, Davis. The method, boiled down: (§1)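 Plaque reduction assays used HCMV Davis strain and HSV-1 KOS strain. IC50 values are means of at least two experiments, with standard deviation where given.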
A general note: Plaques are areas of infected cells; plaque reduction assays count them against a control.

A short description of data set [4]: Inhibition of human polymerase gamma by scintillation proximity assay.
Data set [5] has as its target T1, DNA polymerase catalytic subunit (Human herpesvirus 1 (strain KOS) (HHV-1) (Human herpes simplex virus1), UniProt P04292).
T1 sequence (P04292 whole entry): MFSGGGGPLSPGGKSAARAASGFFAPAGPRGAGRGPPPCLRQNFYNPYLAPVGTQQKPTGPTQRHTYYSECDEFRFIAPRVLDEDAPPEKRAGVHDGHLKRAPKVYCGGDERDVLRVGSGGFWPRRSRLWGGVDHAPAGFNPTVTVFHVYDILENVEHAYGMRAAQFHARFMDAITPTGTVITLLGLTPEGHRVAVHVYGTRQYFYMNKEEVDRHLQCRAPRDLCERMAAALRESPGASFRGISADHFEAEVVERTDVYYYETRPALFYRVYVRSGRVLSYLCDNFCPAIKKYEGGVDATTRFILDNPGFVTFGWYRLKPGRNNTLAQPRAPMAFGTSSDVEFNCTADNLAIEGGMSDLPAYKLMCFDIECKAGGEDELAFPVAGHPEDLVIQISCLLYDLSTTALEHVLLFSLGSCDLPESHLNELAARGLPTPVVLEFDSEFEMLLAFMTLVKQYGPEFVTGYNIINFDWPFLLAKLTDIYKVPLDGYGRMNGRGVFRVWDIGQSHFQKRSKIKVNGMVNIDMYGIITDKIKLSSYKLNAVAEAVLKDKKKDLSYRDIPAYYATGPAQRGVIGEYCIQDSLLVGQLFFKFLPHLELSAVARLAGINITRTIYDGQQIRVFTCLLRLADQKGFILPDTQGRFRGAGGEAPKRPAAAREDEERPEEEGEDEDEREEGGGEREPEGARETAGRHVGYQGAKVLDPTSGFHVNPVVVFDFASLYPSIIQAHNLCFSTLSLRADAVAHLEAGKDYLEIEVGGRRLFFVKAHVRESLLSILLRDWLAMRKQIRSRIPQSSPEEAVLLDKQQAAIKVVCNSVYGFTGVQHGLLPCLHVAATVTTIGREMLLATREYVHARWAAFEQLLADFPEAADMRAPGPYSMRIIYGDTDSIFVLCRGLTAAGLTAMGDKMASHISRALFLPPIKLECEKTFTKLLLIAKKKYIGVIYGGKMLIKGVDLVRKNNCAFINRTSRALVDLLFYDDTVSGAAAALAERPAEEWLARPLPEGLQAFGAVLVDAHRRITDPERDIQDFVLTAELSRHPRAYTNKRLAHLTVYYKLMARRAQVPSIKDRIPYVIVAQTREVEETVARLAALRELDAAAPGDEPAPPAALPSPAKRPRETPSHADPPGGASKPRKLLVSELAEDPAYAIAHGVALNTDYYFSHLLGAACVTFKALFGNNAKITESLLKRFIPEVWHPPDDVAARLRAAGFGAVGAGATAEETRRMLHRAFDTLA
Kind of data set: Inhibition of HSV1 DNA polymerase by scintillation proximity assay. Set-up: species or system Human alphaherpesvirus 1.

A further data set concerns Human alphaherpesvirus 1. Kind of data set: Antiviral activity against HSV1 KOS by plaque reduction assay. The class given is functional, organism-based. To be noted: Human alphaherpesvirus 1, KOS. The method, boiled down: as §1
A short description of data set [6]: Inhibition of VZV DNA polymerase by scintillation proximity assay. Also noted: species or system Human alphaherpesvirus 3.
The nature of data set [7]: Cytotoxicity against HFF cells after 3 days by neutral red dye uptake assay. The class given is cell-based. To be noted: human. An outline of the steps: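 Uninfected, replicating HFF cells were seeded as subconfluent monolayers and exposed to compound for 3 days.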
A further data set concerns Human gammaherpesvirus 4. The experiment in a line: Antiviral activity against EBV lytic replication in GG68 cells after 72 hrs by Southern blot analysis. It counts as functional, organism-based. Particulars: human gammaherpesvirus 4, GG68, 72 h.
Data set [8] can be described thus: Oral bioavailability in dog. The class given is ADME, organism-based, Canis lupus familiaris. Particulars: in vivo. The method, boiled down:
(§2)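 Dosing was intravenous at 5 mg/kg and oral at 15 mg/kg. The vehicle was 80/20 PEG400/0.01 M methanesulfonic acid.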

Data set [9] can be described thus: Aqueous solubility of the compound. It counts as physicochemical.
Data set [10] can be described thus: Oral bioavailability in rat. It counts as ADME, organism-based. To be noted: in vivo. An outline of the steps:
as §2

Consider `CN(Cc1cc2c(=O)c(C(=O)NCc3ccc(C(F)(F)F)cc3)cn(C)c2o1)C[C@@H](O)c1ccco1`, for which the IC50 – broadly, the concentration needed to halve the response being measured – in [1] turned out to be 6450 nM.

`CN(Cc1cc2c(=O)c(C(=O)NCc3ccccc3)cn(C)c2o1)C[C@@H](O)c1ccco1` showed an IC50 in [1] of 11400 nM.

Consider `CN(Cc1cc2c(=O)c(C(=O)NCc3ccc(Cl)cc3)cn(C)c2o1)C[C@@H](O)c1ccccn1`, for which the IC50 was 220 nM in data set [1]; over 20000 nM in [2]; 90 nM with Human alphaherpesvirus 3; over 20000 nM in data set [3]; 170 nM in the data set on Human betaherpesvirus 5; over 20000 nM in data set [4]. The IC50 in [5] was 350 nM; with Human alphaherpesvirus 1, 5400 nM; in data set [6], 100 nM. For the same compound, the CC50 (as a rule, the concentration giving 50% cytotoxicity) at 72 h in data set [7] was over 100000 nM.

On to `CN(Cc1cc2c(=O)c(C(=O)NCc3ccc(F)cc3)cn(C)c2o1)C[C@@H](O)c1ccco1`, for which 610 nM corresponded to half-maximal inhibition in [1] (IC50).

As for `Cc1ccc(CNC(=O)c2cn(C)c3oc(CN(C)C[C@@H](O)c4ccco4)cc3c2=O)cc1`, the IC50 in [1] was found to be 3140 nM.

As for `CN(Cc1cc2c(=O)c(C(=O)NCc3ccc(Cl)cc3)cn(C)c2o1)C[C@@H](O)c1ncccn1`, the IC50 in data set [1] amounted to 170 nM; with Human betaherpesvirus 5, 360 nM.

Take `CN(Cc1cc2c(=O)c(C(=O)NCc3ccc(Cl)cc3)cn(CCc3ccccc3)c2o1)C[C@@H](O)c1ccco1`: inhibition in data set [1] was half-maximal at 690 nM (IC50).

Take `CCN(CC)CCn1cc(C(=O)NCc2ccc(Cl)cc2)c(=O)c2cc(CN(C)C[C@@H](O)c3ccco3)oc21`: the IC50 in data set [1] came out at 3920 nM.

Turning to `CN(Cc1cc2c(=O)c(C(=O)NCc3ccc(Cl)cc3)cn(C)c2o1)C[C@@H](O)c1cnccn1`, the IC50 in data set [1] was 220 nM; in the data set on Human betaherpesvirus 5, 28 nM.

In the data set on Human gammaherpesvirus 4, `CN(Cc1cc2c(=O)c(C(=O)NCc3ccc(Cl)cc3)cn(C)c2s1)C[C@@H](O)c1ccccn1` yielded an IC50 of 200 nM.

`CN(Cc1cc2c(=O)c(C(=O)NCc3ccc(Cl)cc3)cn(-c3ccccc3)c2o1)C[C@@H](O)c1ccco1` returned an IC50 in [1] of 830 nM.

In the case of `CN(Cc1cc2c(=O)c(C(=O)NCc3ccc(Cl)cc3)cn(-c3ccccn3)c2o1)C[C@@H](O)c1ccco1`, the IC50 is 140 nM in [1] and 50 nM in the data set with Human betaherpesvirus 5.

`CCCn1cc(C(=O)NCc2ccc(Cl)cc2)c(=O)c2cc(CN(C)C[C@@H](O)c3ccco3)oc21` gave an IC50 in data set [1] of 1120 nM.

Regarding `CN(Cc1cc2c(=O)c(C(=O)NCc3ccc(Cl)cc3)cn(C)c2o1)C[C@@H](O)c1ccco1`, the IC50 in data set [1] was 76 nM; in data set [2], over 20000 nM; in the data set with Human alphaherpesvirus 3, 20 nM; in data set [3] it was over 20000 nM; with Human betaherpesvirus 5 it was 26 nM; in data set [4], over 20000 nM. Moreover, the IC50 in data set [5] worked out at 220 nM; in the data set with Human alphaherpesvirus 1, 4300 nM; with Human gammaherpesvirus 4, 400 nM; in data set [6] it was 78 nM. For the same compound, the bioavailability (as a rule, dose-corrected exposure relative to a reference, in per cent) in data set [8] came out at 76%; in data set [10], 67%. For the same compound, the concentration in solution in data set [9] (solubility) was 60 µM (≈ 28.2 µg/mL). For the same compound, the CC50 at 72 h in [7] is over 100000 nM.

For the compound `CCn1cc(C(=O)NCc2ccc(Cl)cc2)c(=O)c2cc(CN(C)C[C@@H](O)c3ccco3)oc21`, the IC50 was 510 nM in data set [1] and 700 nM in the data set with Human betaherpesvirus 5.

As for `CN(Cc1cc2c(=O)c(C(=O)NCc3ccc(Cl)cc3)cn(C3CC3)c2o1)C[C@@H](O)c1ccco1`, the figures for the IC50 (in [1]; in the data set on Human betaherpesvirus 5) were 420 nM and 1200 nM, respectively.

`CN(Cc1cc2c(=O)c(C(=O)NCc3ccc(F)c(F)c3)cn(C)c2o1)C[C@@H](O)c1ccco1` registered a 50% inhibitory concentration (IC50) in [1] of 1020 nM.

`CN(Cc1cc2c(=O)c(C(=O)NCc3ccc(Br)cc3)cn(C)c2o1)C[C@@H](O)c1ccco1` registered an IC50 in data set [1] of 340 nM.

As for `Nc1nc2c(ncn2COCCO)c(=O)[nH]1` [ACYCLOVIR], the IC50 with Human betaherpesvirus 5 is over 20000 nM. The compound further gave a CC50 at 72 h in [7] of over 100000 nM.

In [4], `O=C(O)P(=O)(O)O` [FOSCARNET] had an IC50 of under 280 nM.

The compound `Nc1nc(O)c2ncn(COC(CO)CO)c2n1` [GANCICLOVIR] returned a CC50 at 72 h in data set [7] of over 100000 nM.
